Source: PubChem
This is a sample that favours compounds with a hit; in the whole collection about 3.1% have one here.
ATG4B inh – inhibitors of human ATG4B cysteine protease; Q9Y4P1; ATG4B cleavage of LC3-PLA2, NBD-HPC fluorescence, 1 h; inhibition, % at 8.33 µM; hit rate 0.51% among 340,000; in the data active = inhibition above about 40%
Target sequence (Q9Y4P1 whole entry, looked up): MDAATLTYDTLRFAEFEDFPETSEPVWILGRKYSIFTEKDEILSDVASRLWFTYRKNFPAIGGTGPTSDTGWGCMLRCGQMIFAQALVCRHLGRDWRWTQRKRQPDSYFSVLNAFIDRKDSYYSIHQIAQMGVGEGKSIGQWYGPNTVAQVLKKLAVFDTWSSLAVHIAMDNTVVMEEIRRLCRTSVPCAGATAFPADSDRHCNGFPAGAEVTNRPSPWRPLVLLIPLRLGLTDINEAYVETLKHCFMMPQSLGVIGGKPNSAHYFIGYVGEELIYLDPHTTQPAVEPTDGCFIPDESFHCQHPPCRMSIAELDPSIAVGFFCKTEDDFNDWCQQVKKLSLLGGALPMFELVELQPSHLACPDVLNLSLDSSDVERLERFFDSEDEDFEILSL
rCAG binder – molecules binding r(CAG) RNA repeats | inhibition, % at 3 µM | hit rate 1.3% among 370,000 | r(CAG) RNA repeat, TO-PRO-1 dye displacement fluorescence;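 active = inhibition above the plate cutoff, the mean of all test compounds on that plate plus 3 SD, cut at about 35% in these data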;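 note: 0% = DMSO alone and 100% = 100 µM mitoxantrone as full dye displacement; higher means more dye released from RNA so lower well fluorescence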
UHRF1 MBD2 ctr – blocks human UHRF1 binding to methylated DNA; UHRF1 binding to methylated oligo, TR-FRET; inhibition, % at 4.4 µM; hit rate 0.75% among 370,000; AID 687016; in the data active = inhibition above about 21%;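 note: UHRF1 SRA domain binding a hemimethylated CpG hairpin DNA probe; 0% = median of test compound wells and 100% = reference inhibitor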
MBD2 inh – blocks human MBD2 binding to methylated DNA; TR-FRET, MBD2 binding to methylated oligonucleotide; inhibition, % at 4.4 µM; hit rate 0.31% among 370,000; in the data active = inhibition above about 13%
LEDGF integ inh – blocks HIV-1 LEDGF/p75-dependent DNA integration | TR-FRET IN-LEDGF/p75 DNA integration, Eu/Cy5 | inhibition, % at 3.7 µM | hit rate 0.64% among 370,000 | AID 743269;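 active = inhibition above the screen-wide mean plus 3 SD, cut at about 13% in these data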;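 note: signal is the Cy5 over europium emission ratio at 671 and 618 nm; 0% = plate median of compound wells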
CSN deneddyl inh – inhibitors of human CSN-mediated cullin deneddylation; AID 651999; Q92905; hit rate 0.38% among 360,000; Purified CSN, SCF-Nedd8-OG deneddylation, fluorescence polarization; inhibition, % at 12.5 µM;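 active = pattern-corrected inhibition above about 35%, with an unprinted fluorescence ratio check between 0.5 and 1.5, limit read from the data, passing the limit was not always enough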;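 note: 0% = enzyme with substrate and 100% = substrate without enzyme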
Target sequence (Q92905 whole entry, looked up, one chain of several): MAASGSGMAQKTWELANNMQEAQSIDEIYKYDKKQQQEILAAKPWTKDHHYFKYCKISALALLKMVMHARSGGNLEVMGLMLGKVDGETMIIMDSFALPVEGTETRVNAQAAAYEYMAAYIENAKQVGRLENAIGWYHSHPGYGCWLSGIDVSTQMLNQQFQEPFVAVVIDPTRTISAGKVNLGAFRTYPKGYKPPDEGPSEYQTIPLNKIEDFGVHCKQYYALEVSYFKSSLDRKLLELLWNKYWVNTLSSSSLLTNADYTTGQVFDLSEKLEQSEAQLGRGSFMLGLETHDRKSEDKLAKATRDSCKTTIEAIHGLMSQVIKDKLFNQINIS
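assay system = purified human Csn5 enzyme expressed in HEK293T cells | amount = 0.24 nM enzyme | buffer or medium = Tris/NaCl/DTT buffer, pH 7.5 | reagent = 10 nM SCFSkp2-Nedd8OG | compound = one concentration, 12.5 µM, 0.25% DMSO | times = 90 min reaction at room temperature | signal = FP | read-out basis = % inhibition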
IN multimer up – activates HIV-1 integrase multimerization in LEDGF counter-screen | shares compounds with LEDGF integ inh | TR-FRET HIV-1 integrase multimerization, biochemical | activation, % at 7.7 µM | hit rate 17% among 2,000 | AID 1053131; in the data active = activation above about 8.9%
TRFRET interf – optically interferes with TR-FRET readout in LEDGF counter-screen | inhibition, % at 7.7 µM | AID 1053135 | shares compounds with LEDGF integ inh | TR-FRET optical interference counterscreen, HIV-1 IN multimerization | 2,000 tested, under 10 active;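 active = inhibition above the mean over all tested compounds plus 3 SD, which no compound reached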;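 note: 0% = integrase with antibodies and DMSO and 100% = antibodies without integrase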
IN-LEDGF confirm – LEDGF/p75-dependent HIV-1 integration inhibition, confirmation | inhibition, % at 3.7 µM | TR-FRET LEDGF/p75-dependent HIV-1 integration, biochemical | hit rate 36% among 2,000 | shares compounds with LEDGF integ inh; in the data active = inhibition above about 14%
* hit, by the source's call.

What do the screens show for `CCCCc1ccc(-c2noc(CCC(=O)NCC)n2)cc1`?
UHRF1 MBD2 ctr: -2.3; MBD2 inh: -9.9; LEDGF integ inh: -0.1

How did CN(Cc1ccccc1)C(=O)OCc1cn(Cc2cc(F)ccc2F)nn1 do in these assays?
rCAG binder: -1.1; UHRF1 MBD2 ctr: 0.5; MBD2 inh: -3.7; LEDGF integ inh: -1.6

Results for O=S(=O)(Nc1cc(Sc2cccc3cccnc23)c(O)c2ccccc12)c1ccccc1 ?
rCAG binder: -4.8; UHRF1 MBD2 ctr: -31.3; MBD2 inh: -23.5; LEDGF integ inh: 17.1*; IN multimer up: 0.1; TRFRET interf: -0.7; IN-LEDGF confirm: -11.0

Results for CSc1ccc(/C=N\Nc2nncn2N)cc1 ?
ATG4B inh: -0.1; rCAG binder: -1.2; UHRF1 MBD2 ctr: 14.7; MBD2 inh: 3.4; LEDGF integ inh: 39.7*; CSN deneddyl inh: -1.7; IN multimer up: -0.8; TRFRET interf: 3.0; IN-LEDGF confirm: -5.2

Results for COc1ccc(-n2c(N)c(C(=O)NCC3CCCO3)c3nc4ccccc4nc32)c(OC)c1 (stereo unspecified) ?
ATG4B inh: -15.5; rCAG binder: 7.3; UHRF1 MBD2 ctr: 11.4; MBD2 inh: 3.8; LEDGF integ inh: 19.2*; CSN deneddyl inh: 2.3; IN multimer up: 0.3; TRFRET interf: -1.7; IN-LEDGF confirm: -0.7

How did COc1ccccc1N1CCN(C(=O)Cc2ccc(Cl)cc2)CC1 do in these assays?
ATG4B inh: -6.2; rCAG binder: -5.7; UHRF1 MBD2 ctr: 4.8; MBD2 inh: 0.2; LEDGF integ inh: -6.7; CSN deneddyl inh: 2.5

What do the screens show for `O=C1CC(NS(=O)(=O)c2cccnc2)CN1c1ccccc1` (stereo unspecified)?
ATG4B inh: -7.3; rCAG binder: 2.2; UHRF1 MBD2 ctr: -1.0; MBD2 inh: 0.4; LEDGF integ inh: -2.4; CSN deneddyl inh: -6.9

What do the screens show for `COc1ccc(/C=N/NC(=O)c2ccccc2OC)cc1COc1ccc(C)cc1`?
ATG4B inh: 0.2; rCAG binder: 1.9; UHRF1 MBD2 ctr: 4.3; MBD2 inh: -6.3; LEDGF integ inh: 2.7; CSN deneddyl inh: 4.5

How did CCOc1ccc(-c2csc(NC(=O)CSC3=NC(=O)CN3C(C)=O)n2)c2ccccc12 do in these assays?
ATG4B inh: 1.6; rCAG binder: 2.1; UHRF1 MBD2 ctr: -1.7; MBD2 inh: 1.4; LEDGF integ inh: 4.0; CSN deneddyl inh: 3.1

How did C[C@H]1[C@@H](OC(=O)NCc2cccc(C(F)(F)F)c2)CC[C@@]23CCCN2C(=O)CCC[C@@H]13 do in these assays?
UHRF1 MBD2 ctr: -1.3; MBD2 inh: 0.6; LEDGF integ inh: -0.2

How did COc1ccc(CN(C)C(=O)CCNS(=O)(=O)c2ccccc2)c(OC)c1 do in these assays?
rCAG binder: 1.7; UHRF1 MBD2 ctr: -1.9; MBD2 inh: -3.8; LEDGF integ inh: 23.2*; CSN deneddyl inh: -0.8; IN multimer up: -0.3; TRFRET interf: 1.0; IN-LEDGF confirm: -11.1

What do the screens show for `CN1CCN(S(=O)(=O)c2cccc(C(=O)N3CCN(c4ccccc4F)CC3)c2)CC1`?
ATG4B inh: -2.6; rCAG binder: 4.5; UHRF1 MBD2 ctr: -2.1; MBD2 inh: -8.1; LEDGF integ inh: 25.7*; CSN deneddyl inh: -6.2; IN multimer up: -2.7; TRFRET interf: 9.3; IN-LEDGF confirm: -0.8

Results for COCCCNC(=O)C[C@H]1C[C@@]2(C(=O)OC)C(=C[C@H](C3CCCC3)O[C@@H]2C)N(Cc2ccc(Cl)cc2Cl)C1=O ?
rCAG binder: 5.8; UHRF1 MBD2 ctr: 2.9; MBD2 inh: -0.8; LEDGF integ inh: -2.2

How did NC(=Nc1ccc(N)cc1)C(N)=Nc1ccc(N)cc1 do in these assays?
ATG4B inh: 3.0; rCAG binder: 12.9; UHRF1 MBD2 ctr: -3.6; MBD2 inh: -5.0; LEDGF integ inh: 39.3*; CSN deneddyl inh: -3.6; IN multimer up: 1.2; TRFRET interf: -4.0; IN-LEDGF confirm: -5.5

What do the screens show for `O=C(CCN1CCOCC1)N1c2ccccc2Sc2ccc(Cl)cc21`?
ATG4B inh: 0.6; rCAG binder: -5.8; UHRF1 MBD2 ctr: 1.3; MBD2 inh: 3.9; LEDGF integ inh: 17.3*; CSN deneddyl inh: 4.5; IN multimer up: -1.8; TRFRET interf: 8.8; IN-LEDGF confirm: 2.9

Results for CN(CCOC(=O)/C=C/c1ccco1)Cc1ccccc1 ?
ATG4B inh: -8.2; rCAG binder: 6.0; UHRF1 MBD2 ctr: 26.5*; MBD2 inh: 7.1; LEDGF integ inh: 23.0*; CSN deneddyl inh: 19.9; IN multimer up: 5.1; TRFRET interf: -25.9; IN-LEDGF confirm: 38.0*

Results for CC(=O)Oc1ccc(C(=O)Nc2cccc(C(=O)NC(C)(C)C)c2)cc1 ?
ATG4B inh: -6.2; rCAG binder: -2.3; UHRF1 MBD2 ctr: 4.3; MBD2 inh: 1.1; LEDGF integ inh: 0.1; CSN deneddyl inh: -11.1

Results for O=C(NCCN1CCCC1)C1CC(=O)N(C2CCCCC2)C1 (stereo unspecified) ?
ATG4B inh: -1.9; rCAG binder: 2.9; UHRF1 MBD2 ctr: 0.0; MBD2 inh: -7.6; LEDGF integ inh: 26.4*; CSN deneddyl inh: 0.1; IN multimer up: -0.5; TRFRET interf: 2.7; IN-LEDGF confirm: -4.5

What do the screens show for `O=C(NCCc1ccccc1)OCc1cn(-c2cccc(F)c2F)nn1`?
rCAG binder: 1.4; UHRF1 MBD2 ctr: 3.0; MBD2 inh: 8.2; LEDGF integ inh: -4.8

What do the screens show for `CN(C)CC(=O)N[C@H]1C[C@@H]2O[C@H](CO)CC[C@@H]2O[C@@H]1CCc1ccc(-c2ccc(F)cc2)cc1`?
rCAG binder: 4.2; UHRF1 MBD2 ctr: 4.6; MBD2 inh: 3.6; LEDGF integ inh: 0.5

Results for CC(C)(C)c1ccc(/C=N/Nc2nncn2N)cc1 ?
ATG4B inh: 1.6; rCAG binder: -3.7; UHRF1 MBD2 ctr: 7.3; MBD2 inh: 1.1; LEDGF integ inh: 39.2*; CSN deneddyl inh: 5.8; IN multimer up: -1.5; TRFRET interf: 5.4; IN-LEDGF confirm: -8.4

How did C(=N\Nc1nncn1/N=C/c1ccco1)/c1ccco1 do in these assays?
ATG4B inh: -5.1; rCAG binder: 1.5; UHRF1 MBD2 ctr: -4.0; MBD2 inh: -8.1; LEDGF integ inh: 37.1*; CSN deneddyl inh: -6.3; IN multimer up: 1.0; TRFRET interf: -5.2; IN-LEDGF confirm: 1.8

Results for COC(=O)C1CN(Cc2cn(Cc3ccccc3)nn2)CCS(=O)(=O)N1Cc1ccc(OC)cc1 (stereo unspecified) ?
rCAG binder: 3.4; UHRF1 MBD2 ctr: -1.2; MBD2 inh: 1.9; LEDGF integ inh: -0.5
